≈ marks a conversion by molar mass, not a printed value. Calls of active or inactive are those of the source. The rule behind the calls is not given here.
Columns and labels:
[1] = Lipophilicity, logD of compound at pH 7.4 by shake-flask method; type: physicochemical; settings: buffer
Plasmodium falciparum [2] = assay: Antiplasmodial activity against Plasmodium falciparum 3D7 infected in RBC assessed as reduction in parasite growth measured for 8 hrs by Giemsa-staining based microscopic analysis; type: functional, organism-based
Method in brief: (§1)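 Giemsa-stained thin smears were read at 8 h and the percentages of extracellular and intracellular parasites counted, compared with untreated parasites at 0 h.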

Plasmodium falciparum [3] = assay: Antiplasmodial activity against W454-resistant population 1 Plasmodium falciparum 3D7 harboring Plasmodium falciparum ATP4 L928F mutant by LDH assay; type: functional, organism-based
[4] = Metabolic stability in rat hepatocyte […] assessed as intrinsic clearance measured per 10^6 cells; type: ADME, cell-based; settings: hepatocytes
Plasmodium falciparum [5] = assay: Antiplasmodial activity against N-(2,6-difluorophenyl)-2-(6-(5-methyl-1,3,4-oxadiazol-2-yl)-1H-indol-1-yl)acetamide-resistant Plasmodium falciparum Dd2 harboring plasmodium falciparum ATP4 D425E mutant by SYBR green staining based analysis; type: functional, organism-based
Plasmodium falciparum [6] = assay: Antiplasmodial activity against asexual blood stage Plasmodium falciparum Dd2-B2 assessed as parasite recrudescence by measuring minimum inoculum of resistance measured for 40 days by flow cytometry; type: functional; settings: time 40 day
[7] = Metabolic stability in mouse liver microsome assessed as intrinsic clearance; type: ADME; settings: microsomes
Plasmodium falciparum [8] = assay: Antiplasmodial activity against multidrug-resistant Plasmodium falciparum Dd2 harboring plasmodium falciparum ATP4 G358S mutant by SYBR green staining based analysis; type: functional, organism-based
[9] = Aqueous solubility in PBS buffer at pH 7.4; type: physicochemical
Plasmodium falciparum [10] = assay: Antimalarial activity against Plasmodium falciparum NF54 infected assessed as inhibition of female gamete formation incubated for 48 hrs by automated bright field microscopic analysis; type: functional, organism-based; settings: NF54, 48 h
Plasmodium falciparum [11] = assay: Antiplasmodial activity against Plasmodium falciparum 3D7 harboring Plasmodium falciparum ATP4 […] mutant by SYBR green staining based flow cytometry analysis; type: functional, organism-based
Plasmodium falciparum [12] = assay: Antiplasmodial activity against N-(2,6-difluorophenyl)-2-(6-(5-methyl-1,3,4-oxadiazol-2-yl)-1H-indol-1-yl)acetamide-resistant Plasmodium falciparum Dd2 harboring plasmodium falciparum ATP4 F156L mutant by SYBR green staining based analysis; type: functional, organism-based
Plasmodium falciparum [13] = assay: Antiplasmodial activity against Plasmodium falciparum Dd2-B2 assessed as reduction in recrudescence measured for 42 days by flow cytometry; type: functional, organism-based; settings: time 42.0 day
Plasmodium falciparum [14] = assay: Antiplasmodial activity against Plasmodium falciparum Dd2-B2 assessed as parasite clearance at 3 times IC90 incubated for 42 days by flow cytometry analysis; type: functional, organism-based; settings: time 42.0 day
[15] = Metabolic stability in human liver microsome assessed as intrinsic clearance; type: ADME; settings: microsomes
Plasmodium falciparum [16] = assay: Antiplasmodial activity against multidrug-resistant Plasmodium falciparum Dd2 harboring plasmodium falciparum ATP4 I398F/P990R/D1247Y mutant by SYBR green staining based analysis; type: functional, organism-based
Plasmodium falciparum [17] = assay: Antimalarial activity against Plasmodium falciparum NF54 infected assessed as inhibition of male gamete formation incubated for 48 hrs by automated bright field microscopic analysis; type: functional, organism-based; settings: NF54, 48 h
Plasmodium falciparum [18] = assay: Antiplasmodial activity against Plasmodium falciparum 3D7 infected in human […] cells incubated for 72 hrs; type: functional, organism-based; settings: 3D7, 72 h
Plasmodium falciparum [19] = assay: Antiplasmodial activity against Plasmodium falciparum Dd2-B2; type: functional, organism-based
Plasmodium falciparum [20] = assay: Antiplasmodial activity against W454-resistant population 3 Plasmodium falciparum 3D7 harboring Plasmodium falciparum ATP4 L928F mutant by LDH assay; type: functional, organism-based
Plasmodium falciparum [21] = assay: Antiplasmodial activity against Plasmodium falciparum Dd2-B2 assessed as parasite clearance at 3 times IC90 incubated for 5 days; type: functional, organism-based; settings: time 5.0 day
Plasmodium falciparum [22] = assay: Antiplasmodial activity against Plasmodium falciparum 3D7 infected in RBC assessed as reduction in extracellular parasite growth at 0.03 uM measured for 8 hrs by Giemsa-staining based microscopic analysis; type: functional; design: scale not given: the % may be the effect or the level left; method in brief: as §1
Plasmodium falciparum [23] = assay: Antiplasmodial activity against W454-resistant population 2 Plasmodium falciparum 3D7 harboring Plasmodium falciparum ATP4 L928F mutant by LDH assay; type: functional, organism-based
HepG2 = assay: Cytotoxicity against human HepG2 cells assessed as inhibition of cell growth incubated for 48 hrs by celltiterglo assay; type: toxicity, cell-based; settings: hepg2, 48 h
Plasmodium falciparum [24] = assay: Antiplasmodial activity against N-(2,6-difluorophenyl)-2-(6-(5-methyl-1,3,4-oxadiazol-2-yl)-1H-indol-1-yl)acetamide-resistant Plasmodium falciparum Dd2 harbouring ATP4 genome with 2.8 fold CNV by SYBR green staining based analysis; type: functional, organism-based
Plasmodium falciparum [25] = assay: Antiplasmodial activity against asexual Plasmodium falciparum 3D7 infected in human […] cells assessed as reduction in parasite growth measured for 72 hrs by LDH assay; type: functional, organism-based; settings: 3D7, 72 h
Plasmodium falciparum [26] = assay: Antiplasmodial activity against Plasmodium falciparum 3D7 infected in RBC assessed as reduction in extracellular parasite growth at 6.7 nM measured for 8 hrs by Giemsa-staining based microscopic analysis; type: functional; design: scale not given: the % may be the effect or the level left; method in brief: as §1
Plasmodium falciparum [27] = assay: Antiplasmodial activity against Plasmodium falciparum 3D7 infected in RBC assessed as reduction in deoxycytidine monophosphate level at 20 nM incubated for 5 hrs by LC-MS analysis; type: functional, organism-based
Plasmodium falciparum [28] = assay: Antiplasmodial activity against Plasmodium falciparum 3D7 infected in RBC assessed as reduction in nucleotide level at 20 nM incubated for 5 hrs by LC-MS analysis; type: functional, organism-based
Plasmodium falciparum [29] = assay: Antiplasmodial activity against Plasmodium falciparum 3D7 infected in RBC assessed as reduction in deoxythymidine diphosphate level at 20 nM incubated for 5 hrs by LC-MS analysis; type: functional, organism-based
Plasmodium falciparum [30] = assay: Antiplasmodial activity against Plasmodium falciparum 3D7 infected in RBC assessed as reduction in pyrimidine-deoxyribonucleotides level at 20 nM incubated for 5 hrs by LC-MS analysis; type: functional, organism-based
Plasmodium falciparum [31] = assay: Antiplasmodial activity against Plasmodium falciparum 3D7 infected in RBC assessed as reduction in deoxythymidine triphosphate level at 20 nM incubated for 5 hrs by LC-MS analysis; type: functional, organism-based
Plasmodium falciparum [32] = assay: Antiplasmodial activity against Plasmodium falciparum 3D7 infected in RBC assessed as reduction in extracellular parasite growth at 0.7 µM measured for 8 hrs by Giemsa-staining based microscopic analysis; design: scale not given: the % may be the effect or the level left

Structure (SMILES) | EC50 (Plasmodium falciparum [3]) [nM] | EC50 (Plasmodium falciparum [5]) [nM] | EC50 (Plasmodium falciparum [8]) [nM] | EC50 (Plasmodium falciparum [12]) [nM] | EC50 (Plasmodium falciparum [16]) [nM] | EC50 (Plasmodium falciparum [18]) [nM] | EC50 (Plasmodium falciparum [20]) [nM] | EC50 (Plasmodium falciparum [23]) [nM] | EC50 (Plasmodium falciparum [24]) [nM] | also measured
COc1cc(NC(=O)Cn2ccc3cc(F)c(-c4cnn(C)c4)cc32)cc(OC)c1OC | 47 | 19 | 42 | 40 | 10 | 4 | 44 | 44 | 23 | logD [1]: 3.2; Activity (Plasmodium falciparum [2]): Active; intrinsic clearance (CLint) [4]: 1.9 uL/min/10^6 cells; log10MIR (Plasmodium falciparum [6]): 8.7; intrinsic clearance (CLint) [7]: 90 µL/min/mg; solubility kinetic [9]: 2.7 µM (≈ 1.18 µg/mL); EC50 (Plasmodium falciparum [10]): 180 nM; Activity (Plasmodium falciparum [11]): Active; Activity (Plasmodium falciparum [13]): Active; Activity (Plasmodium falciparum [14]): Active; intrinsic clearance (CLint) [15]: 69 µL/min/mg; EC50 (Plasmodium falciparum [17]): 190 nM; IC50 (Plasmodium falciparum [19]): 17.3 nM; Activity (Plasmodium falciparum [21]): Active; Activity (Plasmodium falciparum [22]): ~24%; CC50 (HepG2): > 40000 nM; EC50 (Plasmodium falciparum [25]): 7 nM
C[C@H]1Cc2c([nH]c3cc(Cl)c(F)cc23)[C@@]2(N1)C(=O)Nc1ccc(Cl)cc12 [CIPARGAMIN] | < 2 | 2 | > 100 | 3 | 4 | 1 | 2 | < 2 | 4 | Activity (Plasmodium falciparum [26]): ~24%; Activity (Plasmodium falciparum [27]): inactive; Activity (Plasmodium falciparum [28]): inactive; Activity (Plasmodium falciparum [29]): inactive; Activity (Plasmodium falciparum [30]): inactive; Activity (Plasmodium falciparum [31]): inactive
N#Cc1cc(NC(=O)[C@H]2c3ccccc3C(=O)N(CC(F)(F)F)[C@@H]2c2cccnc2)ccc1F [SJ-733] | 579 |  | > 10000 |  | 95 | 61 | 533 | 537 |  | Activity (Plasmodium falciparum [32]): ~24%

— ChEMBL document CHEMBL6115053, “Optimization and Characterization of N-Acetamide Indoles as Antimalarials That Target PfATP4” (J Med Chem, 2025)
